Our source for the IC50 values is ChEMBL document CHEMBL1149157, “Synthesis and structure-activity relationship of novel antitumoral platinum xanthate complexes” (J Med Chem, 2004).

A value given as a limit tells only on which side of the number the result lay.

Type in all cases: functional, cell-based, Homo sapiens
Assay [1] relates to SK-OV-3. The assay can be described thus: Cytotoxic activity was determined in vitro in SK-OV-3 cell line culture at pH 6.8. An outline of the steps: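 SK-OV-3 seeded at 1×10^6 cells/plate. Next day, placed in pH 6.8 medium (1.3 g NaHCO3/L, HCl-treated serum, 5% CO2). Given 2 h at 37°C, in quadruplicate, of 50–0.8 µg/mL (1:2; acetone ≤5%), then drug-free pH 7.4 medium until controls were confluent. Formaldehyde-fixed and crystal violet-stained, A550. IC50 from dose–response curves, mean of four assays ± SD.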

Assay [2] concerns KB. The assay can be described thus: Cytotoxic activity was determined in vitro in KB cell line culture at pH 6.8. An outline of the steps:
(§1)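 Cells at 2×10^6/plate were moved the next day into pH 6.8 medium (1.3 g NaHCO3/L; serum given 1 N HCl; 30 min 5% CO2). Treated 2 h at 37°C, quadruplicate, 50–0.8 µg/mL in 1:2 steps (acetone ≤5%), then grown in drug-free pH 7.4 medium to control confluence. Crystal violet stain eluted with ethanol/1% acetic acid before A550. IC50 from curves, mean of four assays ± SD.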

Assay [3] concerns SK-OV-3. The assay can be described thus: Cytotoxic activity was determined in vitro in SK-OV-3 cell line culture at pH 7.4. In short, it runs like this: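 With 1×10^6 cells/plate seeded, medium was changed the next day to pH 7.4 (2.2 g NaHCO3/L) under 5% CO2. Cells were exposed 2 h at 37°C in quadruplicate to a 1:2 series of 50–0.8 µg/mL (acetone ≤5%), then given drug-free pH 7.4 medium until controls were confluent. Crystal violet read at 550 nm after formaldehyde fixation. IC50 from curves; mean of four assays ± SD.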

For assay [4], the system named is LXF-289 cell line. The experiment in a line: Cytotoxic activity was determined in vitro in LXF-289 cell line culture at pH 6.8. In short, it runs like this: (§2)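 Seeded at 2×10^6 cells/plate. Next day, switched to pH 6.8 medium (1.3 g NaHCO3/L, serum acidified with 1 N HCl) and equilibrated in 5% CO2. Exposed for 2 h at 37°C in quadruplicate to 50–0.8 µg/mL (1:2 series; acetone ≤5%), then given drug-free pH 7.4 medium until controls were confluent. Read by formaldehyde fixation and crystal violet at 550 nm. IC50 from dose–response curves, mean of four assays ± SD.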

Assay [5] relates to SK-MEL-25. The assay can be described thus: Cytotoxic activity was determined in vitro in SK-MEL-25 cell line culture at pH 6.8. An outline of the steps:
as §2

The test system of assay [6] is SK-MEL-25. The assay can be described thus: Cytotoxic activity was determined in vitro in SK-MEL-25 cell line culture at pH 7.4. An outline of the steps: (§3)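 Plated at 2×10^6 cells/plate. After one day, medium was replaced with pH 7.4 medium (2.2 g NaHCO3/L) and equilibrated under 5% CO2. Cells got 2 h at 37°C, in quadruplicate, of a 1:2 series 50–0.8 µg/mL (acetone ≤5%), then drug-free pH 7.4 medium for 24–96 h until controls were confluent. Fixed with 3% formaldehyde, stained with 1% crystal violet, A550. IC50 from dose–response curves; mean of four assays ± SD.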

The subject of assay [7] is MCF7. The experiment in a line: Cytotoxic activity was determined in vitro in MCF-7 cell line culture at pH 6.8. In short, it runs like this:
as §1

Assay [8] concerns Calu-6. The experiment in a line: Cytotoxic activity was determined in vitro in Calu-6 cell line culture at pH 7.4. In short, it runs like this:
as §3

The test system of assay [9] is Calu-6. The experiment in a line: Cytotoxic activity was determined in vitro in Calu-6 cell line culture at pH 6.8. An outline of the steps:
as §2

Assay [10] deals with MCF7. The experiment in a line: Cytotoxic activity was determined in vitro in MCF-7 cell line culture at pH 7.4. In short, it runs like this: (§4)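 Using pH 7.4 medium (2.2 g NaHCO3/L) on cells plated a day earlier at 2×10^6/plate, with equilibration in 5% CO2. Compounds were applied for 2 h at 37°C in quadruplicate at 50–0.8 µg/mL (1:2; acetone ≤5%), followed by drug-free pH 7.4 medium until controls were confluent. Fixed and stained with crystal violet, dye eluted with ethanol/1% acetic acid, read at 550 nm. IC50 from curves, mean of four ± SD.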

Assay [11] has as its system LXF-289 cell line. The experiment in a line: Cytotoxic activity was determined in vitro in LXF-289 cell line culture at pH 7.4. In short, it runs like this:
as §3

For assay [12], the system named is KB. The experiment in a line: Cytotoxic activity was determined in vitro in KB cell line culture at pH 7.4. In short, it runs like this: as §4

For “2,6-bis(cyclohexyloxy)-1,3,5,7-tetrathia-4-platinaspiro[3.3]heptane”, the IC50 in assay [1] is 9 µM; in assay [2], 6 µM; in [3], 12 µM; in [4] it was 6 µM; in assay [5], 3 µM; in assay [6] it was 8 µM. Also, the IC50 in assay [7] was found to be 5 µM; in assay [8] it was 8 µM; in assay [9] it was 3 µM; in assay [10] it was 9 µM; in assay [11], 12 µM; in [12], 9 µM.

In the case of “2,6-dibutoxy-1,3,5,7-tetrathia-4-platinaspiro[3.3]heptane”, the half-inhibitory concentration (IC50) in [1] worked out at 33 µM; in assay [2] it was 16 µM; in assay [3], 90 µM; in [4] it was 24 µM; in [5], 10 µM; in assay [6], 22 µM. Further, the IC50 in assay [7] worked out at 7 µM; in assay [8], 19 µM; in assay [9] it was 7 µM; in assay [10], 25 µM; in assay [11], 39 µM; in assay [12], 32 µM.

In the case of “2,6-dipropoxy-1,3,5,7-tetrathia-4-platinaspiro[3.3]heptane”, the IC50 in assay [1] worked out at 45 µM; in assay [2], 12 µM; in assay [3], 50 µM; in assay [4], 37 µM; in [5], 10 µM; in assay [6], 21 µM. In addition, the IC50 stood at 4 µM in assay [7]; 21 µM in assay [8]; 7 µM in [9]; 9 µM in assay [10]; 49 µM in assay [11]; 38 µM in [12].

“2,6-bis(nonyloxy)-1,3,5,7-tetrathia-4-platinaspiro[3.3]heptane”: the IC50 in assay [1] was more than 76 µM; in assay [2] it was more than 76 µM; in assay [3], more than 76 µM; in assay [4] it was 38 µM; in [5], more than 76 µM; in [6], more than 76 µM. Also, the half-inhibitory concentration (IC50) in assay [7] is 24 µM; in assay [8], more than 76 µM; in assay [9], more than 76 µM; in [10], 30 µM; in [11] it was 53 µM; in assay [12], more than 76 µM.

For the substance CISPLATIN, the IC50 in assay [1] was 64 µM; in assay [2] it was 55 µM; in assay [3], 90 µM; in [4], 113 µM; in assay [5] it was 78 µM; in assay [6] it was 90 µM. The IC50 in assay [7] stood at 108 µM; in [8], 25 µM; in assay [9], 16 µM; in [10], 160 µM; in assay [11] it was 83 µM; in assay [12], 52 µM.

“2,6-dimethoxy-1,3,5,7-tetrathia-4-platinaspiro[3.3]heptane”: the IC50 in assay [1] was determined as 26 µM; in assay [2] it was 20 µM; in assay [3], 47 µM; in assay [4] it was 39 µM; in [5] it was 14 µM; in [6] it was 80 µM. Also, the IC50 in assay [7] was 7 µM; in assay [8], 21 µM; in assay [9], 11 µM; in [10], 19 µM; in [11] it was 102 µM; in assay [12] it was 49 µM.

For the substance “2,6-bis[(3,3-dimethylbutan-2-yl)oxy]-1,3,5,7-tetrathia-4-platinaspiro[3.3]heptane”, the IC50 in [1] stood at 18 µM; in assay [2] it was 5 µM; in [3], 34 µM; in [4], 15 µM; in assay [5] it was 10 µM; in [6], 11 µM. Moreover, the IC50 in assay [7] was found to be 7 µM; in assay [8] it was 9 µM; in assay [9], 9 µM; in assay [10], 9 µM; in assay [11] it was 18 µM; in assay [12], 7 µM.

Regarding “2,6-bis(pentan-3-yloxy)-1,3,5,7-tetrathia-4-platinaspiro[3.3]heptane”, the IC50 in [1] was determined as 8 µM; in assay [2], 4 µM; in assay [3], 5 µM; in assay [4] it was 8 µM; in assay [5] it was 5 µM; in assay [6] it was 9 µM. Also, the IC50 in assay [7] was found to be 5 µM; in assay [8], 5 µM; in assay [9] it was 3 µM; in assay [10], 6 µM; in assay [11], 10 µM; in assay [12] it was 5 µM.

As to “2,6-bis(2,2-dimethylpropoxy)-1,3,5,7-tetrathia-4-platinaspiro[3.3]heptane”, the IC50 in assay [1] was more than 86 µM; in assay [2], more than 96 µM; in [3] it was more than 86 µM; in assay [4] it was 59 µM; in assay [5], 72 µM; in assay [6], 83 µM. The IC50 was 62 µM in assay [7]; 27 µM in assay [8]; 25 µM in [9]; more than 86 µM in assay [10]; 75 µM in [11]; more than 96 µM in assay [12].

“2,6-bis(3-methylbutoxy)-1,3,5,7-tetrathia-4-platinaspiro[3.3]heptane”: the IC50 in assay [1] worked out at 24 µM; in assay [2], 35 µM; in [3] it was 21 µM; in assay [4], 23 µM; in [5], 20 µM; in assay [6], 35 µM. The IC50 in [7] worked out at 23 µM; in assay [8] it was 21 µM; in assay [9] it was 6 µM; in assay [10] it was 40 µM; in assay [11], 71 µM; in assay [12], 19 µM.

As to “2,6-bis({tricyclo[5.2.2.0^{2,6}]undecan-8-yloxy})-1,3,5,7-tetrathia-4-platinaspiro[3.3]heptane”, the IC50 is more than 38 µM in assay [1]; more than 77 µM in assay [2]; more than 38 µM in assay [3]; more than 38 µM in assay [4]; more than 38 µM in assay [5]; more than 38 µM in [6]. For the same substance, the IC50 in assay [7] is 32 µM; in [8] it was 18 µM; in assay [9], 8 µM; in assay [10], more than 38 µM; in [11] it was more than 38 µM; in assay [12], more than 77 µM.

For “2,6-diethoxy-1,3,5,7-tetrathia-4-platinaspiro[3.3]heptane”, the IC50 in assay [1] is 86 µM; in assay [2], 18 µM; in [3] it was 98 µM; in assay [4], 45 µM; in assay [5] it was 21 µM; in [6], 56 µM. For the same substance, the IC50 was found to be 12 µM in assay [7]; 24 µM in assay [8]; 21 µM in [9]; 47 µM in assay [10]; 91 µM in assay [11]; 58 µM in assay [12].

As for “2,6-bis(cyclopropylmethoxy)-1,3,5,7-tetrathia-4-platinaspiro[3.3]heptane”, the IC50 in assay [1] is 95 µM; in assay [2], 33 µM; in assay [3], 67 µM; in assay [4], more than 102 µM; in [5] it was 64 µM; in assay [6], 85 µM. The 50% inhibitory concentration (IC50) in [7] is 95 µM; in [8] it was 33 µM; in [9] it was 17 µM; in assay [10], 90 µM; in assay [11], more than 102 µM; in [12], 72 µM.

With “2,6-bis(cyclopentyloxy)-1,3,5,7-tetrathia-4-platinaspiro[3.3]heptane”, the IC50 in assay [1] came out at 17 µM; in [2], 14 µM; in assay [3], 26 µM; in assay [4] it was 37 µM; in [5] it was 5 µM; in [6], 9 µM. Besides, the IC50 in [7] amounted to 5 µM; in assay [8] it was 5 µM; in assay [9], 3 µM; in assay [10] it was 10 µM; in [11], 38 µM; in assay [12], 24 µM.

A word on the IC50: it is the midpoint of a concentration-inhibition curve.
